In paper PMC7548052 (Molecular Diversity, 2020):
Counter-ions that a name gives are not always drawn.

Assays:
Assay type in all cases: cell-based
Z-138 = experiment: Anticancer screening, MTS cell proliferation assay, 72 h; conditions: Homo sapiens
How it was run: (§1)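 HL-60, K-562, Z-138 and DND-41 suspension cells were seeded at 2500–6000 cells/well directly into wells already containing test compound at seven concentrations (100 to 6.4 × 10−3 µM). After 72 h, MTS reagent was added and absorbance read at 490 nm. GI50 is the concentration giving 50% growth inhibition. Two independent experiments were run, each point at least in triplicate.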

DND-41 = experiment: as above; conditions: Homo sapiens
How it was run: as §1

HL-60 = experiment: as above; conditions: Homo sapiens
How it was run: as §1

MCF-7 = experiment: Anticancer screening, MTT assay, 72 h; conditions: Homo sapiens, MCF7, 72 h
How it was run: (§2)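 Monolayer cultures were kept at 37 °C, 5% CO2 and plated on day 0 at 3 × 10^4 cells/mL (HCT 116, H460) or 5 × 10^4 cells/mL (MCF-7). Test agents were added in ten-fold dilutions (10−8 to 10−4 M) and incubated 72 h. Growth was read by MTT at 570 nm. GI50 is the concentration giving 50% inhibition. Two independent experiments were run, points at least in triplicate.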

Capan-1 = experiment: Anticancer screening, MTS cell proliferation assay, 72 h; conditions: Homo sapiens
How it was run: (§3)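 Human solid-tumour lines were grown as monolayers in supplier-recommended media at 37 °C, 5% CO2. LN-229 was seeded at 375 and Capan-1 at 250 cells/well and incubated overnight. Cells were then exposed for 72 h to seven concentrations (100 to 6.4 × 10−3 µM). MTS reagent was added and absorbance read at 490 nm. Two independent experiments were run, each point at least in triplicate.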

K-562 = experiment: Anticancer screening, MTS cell proliferation assay, 72 h; conditions: Homo sapiens
How it was run: as §1

LN-229 = experiment: Anticancer screening, MTS cell proliferation assay, 72 h; conditions: Homo sapiens
How it was run: as §3

H460 = experiment: Anticancer screening, MTT assay, 72 h; conditions: Homo sapiens
How it was run: as §2

HCT 116 = experiment: Anticancer screening, MTT assay, 72 h; conditions: Homo sapiens
How it was run: as §2

| SMILES | GI50 (Z-138; Z-138, 72 h) [µM] | GI50 (DND-41; DND41, 72 h) [µM] | GI50 (HL-60; HL-60, 72 h) [µM] | GI50 (MCF-7) [µM] | GI50 (Capan-1; CAPAN-1, 72 h) [µM] | GI50 (K-562; K562, 72 h) [µM] | GI50 (LN-229; LN-229, 72 h) [µM] | GI50 (H460; NCI-H460, 72 h) [µM] | GI50 (HCT 116; HCT-116, 72 h) [µM] | GI50 (Z-138; Z-138) [µM] | GI50 (DND-41; DND41) [µM] | GI50 (HL-60; HL-60) [µM] | GI50 (Capan-1; CAPAN-1) [µM] | GI50 (K-562; K562) [µM] | GI50 (LN-229; LN-229) [µM] | GI50 (H460; NCI-H460) [µM] | GI50 (HCT 116; HCT-116) [µM] |
| --- | --- | --- | --- | --- | --- | --- | --- | --- | --- | --- | --- | --- | --- | --- | --- | --- | --- |
| C=C(CC(=O)OC)C(=O)Nc1cccnc1 [Compound 6, Methyl 3-[(pyridin-3-yl)carbamoyl]but-3-enoate] | 10.9 | 26.3 ± 6.6 | 13.1 ± 1 | 3 ± 1 | 8.9 ± 0.1 | 49.9 ± 2.2 | 10.2 ± 1 | 18 ± 1 | 12 ± 2 |  |  |  |  |  |  |  |  |
| COc1cc(NC(C)CCCN)c2ncccc2c1 (stereo not shown) [PQ, primaquine diphosphate, reference compound] | 10.2 ± 0.5 | 14 ± 1 | 7 ± 0.5 | 7 ± 1.5 | 9 ± 3.2 | 43.3 ± 0.1 | 9.9 ± 0.4 | 17 ± 3 | 17 ± 1 |  |  |  |  |  |  |  |  |
| C=C(CC(=O)OC)C(=O)NCCCCNc1ccnc2cc(Cl)ccc12 [Compound 12, Methyl 3-({4-[(7-chloroquinolin-4-yl)amino]butyl}carbamoyl)but-3-enoate] | 1.9 ± 0.1 | 3.1 ± 0.1 | 1.9 | 0.8 ± 0.3 | 1.3 ± 0.4 | 8.1 ± 0.4 | 1.1 ± 0.1 | 2 ± 0.9 | 2 ± 0.05 |  |  |  |  |  |  |  |  |
| C=C(CC(=O)OC)C(=O)Nc1cccc(C(F)(F)F)c1 [Compound 3, Methyl 3-{[3-(trifluoromethyl)phenyl]carbamoyl}but-3-enoate] | 5.4 ± 0.1 | 21.2 ± 4 | 3.7 ± 0.1 | 2 ± 0.4 | 1.9 ± 0.3 | 13.9 ± 0.6 | 4.4 ± 0.1 | 9 ± 2 | 3 ± 1 |  |  |  |  |  |  |  |  |
| C=C(CC(=O)OC)C(=O)NCc1cccnc1 [Compound 8, Methyl 3-{[(pyridin-3-yl)methyl]carbamoyl}but-3-enoate] | 10.2 ± 0.3 | 16.3 ± 0.1 | 11 ± 0.3 | 6 ± 1 | 9.1 ± 0.7 | 53.3 ± 2.7 | 8.4 ± 0.1 | 16 ± 2 | 3 ± 1 |  |  |  |  |  |  |  |  |
| C=C(CC(=O)OC)C(=O)NCCc1cccnc1 [Compound 9, Methyl 3-{[2-(pyridin-3-yl)ethyl]carbamoyl}but-3-enoate] | 5.6 ± 1.6 | 18.5 ± 2.4 | 9.6 ± 0.6 | 2 ± 1 | 5.9 ± 0.2 | 34.5 ± 8.7 | 6.2 ± 0.8 | 15 ± 1 | 4 ± 1 |  |  |  |  |  |  |  |  |
| CC(=CC(=O)NCCCCNc1cc(C(F)(F)F)nc2c(C(F)(F)F)cccc12)C(=O)NCCCCNc1cc(C(F)(F)F)nc2c(C(F)(F)F)cccc12 [Compound 15, N,N′-bis(4-{[2,8-bis(trifluoromethyl)quinolin-4-yl]amino}butyl)-2-methylbut-2-enediamide] | 6.9 ± 1.3 | 7.9 ± 4.4 | 2.6 ± 0.2 | 0.7 ± 0.2 | 2.3 ± 0.3 | 8.6 ± 0.3 | 2.4 ± 0.8 | 3 ± 1 | 2.4 ± 0.4 |  |  |  |  |  |  |  |  |
| C=C(CC(=O)OC)C(=O)NCCCC(C)Nc1cc(OC)cc2cccnc12 (stereo not shown) [Compound 11, Methyl 3-({4-[(6-methoxyquinolin-8-yl)amino]pentyl}carbamoyl)but-3-enoate] | 11 ± 0.2 | 18.1 ± 1.1 | 11.1 ± 0.6 | 4 ± 1 | 5.4 ± 3.3 | 28.1 ± 7.1 | 4.3 ± 2.2 | 4 ± 0.5 | 2.5 ± 0.07 |  |  |  |  |  |  |  |  |
| CC(=O)O[C@@]12CO[C@@H]1C[C@H](O)[C@@]1(C)C(=O)[C@H](O)C3=C(C)[C@@H](OC(=O)[C@H](O)[C@@H](NC(=O)OC(C)(C)C)c4ccccc4)C[C@@](O)([C@@H](OC(=O)c4ccccc4)[C@H]21)C3(C)C [DTX, docetaxel, reference compound] |  |  |  |  |  |  |  |  |  | 0.0014 ± 0.0009 | 0.002 ± 0.0012 | 0.0104 ± 0.0024 | 0.0045 ± 0.002 | 0.0096 ± 0.0033 | 0.0035 ± 0.0012 | 0.0058 ± 0.0038 | 0.0045 ± 0.0044 |
| C=C(CC(=O)OC)C(=O)NCCCCNc1cc(C(F)(F)F)nc2c(C(F)(F)F)cccc12 [Compound 13, Methyl 3-[(4-{[2,8-bis(trifluoromethyl)quinolin-4-yl]amino}butyl)carbamoyl]but-3-enoate] | 12.2 ± 0.1 | 36.7 ± 10 | 10.3 ± 1.5 | 1.4 ± 0.1 | 32.2 ± 2.7 | 46.9 ± 0.7 | 10.8 ± 2.5 | 3.5 ± 1.3 | 2 ± 0.8 |  |  |  |  |  |  |  |  |
| CCN(CC)CCCC(C)Nc1ccnc2cc(Cl)ccc12 (stereo not shown) [CQ, chloroquine diphosphate, reference compound] | 13.6 ± 0.6 | 53.7 ± 6.9 | 13 ± 0.2 | 6 ± 1.8 | 14.9 ± 1.5 | 45 ± 0.7 | 22 ± 2.8 | 13 ± 0.8 | 16 ± 3 |  |  |  |  |  |  |  |  |
| COc1ccc2[nH]c(CCNC(=O)C=C(C)C(=O)NCCc3c[nH]c4ccc(OC)cc34)cc2c1 [Compound 14, N′-[2-(5-methoxy-1H-indol-2-yl)ethyl]-N-[2-(5-methoxy-1H-indol-3-yl)ethyl]-2-methylbut-2-enediamide] |  |  |  | 11 ± 0.3 |  |  |  | 23 ± 1 | 13 ± 0.2 |  |  |  |  |  |  |  |  |
| C=C(CC(=O)OC)C(=O)NCCc1c[nH]c2ccc(OC)cc12 [Compound 10, Methyl 3-{[2-(5-methoxy-1H-indol-3-yl)ethyl]carbamoyl}but-3-enoate] | 2.6 ± 0.3 | 18.9 ± 4.2 | 4.9 ± 0.8 | 2 ± 1.2 | 2.4 ± 0.9 | 16.5 ± 1 | 6.5 ± 1.2 | 11 ± 1 | 3 ± 1 |  |  |  |  |  |  |  |  |
| OC(c1cc(C(F)(F)F)nc2c(C(F)(F)F)cccc12)C1CCCCN1 (stereo not shown) [MQ, mefloquine hydrochloride, reference compound] | 12.6 ± 0.1 | 3.2 ± 0.2 | 5.9 ± 3.2 | 1.3 ± 0.2 | 2 ± 0.1 | 9.4 ± 0.3 | 0.1 ± 0.1 | 1.5 ± 0.1 | 2 ± 0.1 |  |  |  |  |  |  |  |  |
| C=C(CC(=O)OC)C(=O)Nc1cncc(F)c1 [Compound 7, Methyl 3-[(5-fluoropyridin-3-yl)carbamoyl]but-3-enoate] | 9 ± 0.2 | 21 ± 2.2 | 10.6 ± 0.7 | 3 ± 1.1 | 6.8 ± 1.7 | 43.4 | 8.1 ± 0.3 | 16 ± 2 | 7 ± 2 |  |  |  |  |  |  |  |  |
| C=C(CC(=O)OC)C(=O)Nc1ccc(F)cc1 [Compound 2, Methyl 3-[(4-fluorophenyl)carbamoyl]but-3-enoate] | 8.4 ± 0.5 | 15.7 | 9.3 ± 0.5 | 2 ± 0.1 | 2.8 ± 0.6 | 15.9 ± 1 | 8 ± 0.6 | 15 ± 1 | 4 ± 1 |  |  |  |  |  |  |  |  |
| C=C(CC(=O)OC)C(=O)Nc1cc(OC)cc2cccnc12 [Compound 5, Methyl 3-[(6-methoxyquinolin-8-yl)carbamoyl]but-3-enoate] | 6.1 ± 0.3 | 25.5 ± 9.4 | 10.1 ± 0.1 | 10 ± 2.5 | 6.3 ± 2.3 | 31 ± 3.9 | 6.2 ± 0.4 | 8 ± 2 | 12 ± 2 |  |  |  |  |  |  |  |  |
| C=C(CC(=O)OC)C(=O)Nc1ccc(C(F)(F)F)cc1 [Compound 4, Methyl 3-{[4-(trifluoromethyl)phenyl]carbamoyl}but-3-enoate] | 8.2 ± 0.4 | 16.1 ± 0.4 | 8 ± 0.8 | 1 ± 0.3 | 5.3 ± 0.5 | 31.3 ± 3 | 7.7 ± 0.2 | 11 ± 3 | 3 ± 1 |  |  |  |  |  |  |  |  |
| CN[C@@H]1C[C@H]2O[C@@](C)([C@@H]1OC)n1c3ccccc3c3c4c(c5c6ccccc6n2c5c31)C(=O)NC4 [STS, staurosporine, reference compound] |  |  |  |  |  |  |  |  |  | 0.0261 ± 0.0139 | 0.0161 ± 0.0105 | 0.0312 ± 0.0123 | 0.0323 ± 0.0032 | 0.0337 ± 0.0036 | 0.0634 ± 0.0223 | 0.048 ± 0.0023 | 0.023 ± 0.0114 |
